Results reported in ChEMBL document CHEMBL5058577, “EUbOPEN Chemogenomics Library 2 (Multiplex)” (2022).

Test system: HEK-293T
Assay: Multiplex assay against HEK293T
Format: toxicity, cell-based
Conditions: human
How it was run: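 With compound added, live cells were imaged on a CQ1 microscope at 37°C and 5% CO2; staining with Hoechst33342, BioTracker Green Microtubule Cytoskeleton Dye, MitoTracker Red and Annexin V Alexa Fluor 680 had been done at seeding. The CellPathfinder machine-learning gating scheme split cells into Hoechst high-intensity objects or normal cells, normal cells into healthy, pyknosed or fragmented nuclei, and pyknosed cells into mitotic or apoptotic. The tubulin, mitochondrial-mass and membrane-permeability phenotypes are per cents of healthy-nucleus cells.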

[1] = 12 h, 1 µM, compound concentration 1 uM, replicate 1
[2] = 12 h, 1 µM, compound concentration 1 uM, replicate 2
[3] = 12 h, 10 µM, compound concentration 10 uM, replicate 1
[4] = 12 h, 10 µM, compound concentration 10 uM, replicate 2
[5] = 24 h, 1 µM, compound concentration 1 uM, replicate 1
[6] = 24 h, 1 µM, compound concentration 1 uM, replicate 2
[7] = 24 h, 10 µM, compound concentration 10 uM, replicate 1
[8] = 24 h, 10 µM, compound concentration 10 uM, replicate 2
[9] = 48 h, 1 µM, compound concentration 1 uM, replicate 1
[10] = 48 h, 1 µM, compound concentration 1 uM, replicate 2
[11] = 48 h, 10 µM, compound concentration 10 uM, replicate 1
[12] = 48 h, 10 µM, compound concentration 10 uM, replicate 2

## Cc1cnc(-c2cc(N3CCN(C(=O)CCS(C)(=O)=O)CC3)ncc2Cl)c(C)c1
[1]
  Population Apoptotic (%): 29%
  Population Fragmented Nuclei (%): 6%
  Population Healthy Nuclei (%): 76%
  Population Hoechst High Intensity Objects (%): 4%
  Population Membrane Permeable-Phenotype (%): 0%
  Population Mitochondria Different-Phenotype (%): 50%
  Population Mitotic Cells (%): 70%
  Population Normal (%): 95%
  Population Pyknosed Nuclei (%): 16%
  Population Tubulin-Different-Phenotype (%): 33%
  Total Cell Count: 276
[2]
  Population Apoptotic (%): 42%
  Population Healthy Nuclei (%): 75%
  Population Hoechst High Intensity Objects (%): 9%
  Population Mitochondria Different-Phenotype (%): 69%
  Population Mitotic Cells (%): 57%
  Population Normal (%): 90%
  Population Pyknosed Nuclei (%): 17%
  Population Tubulin-Different-Phenotype (%): 24%
  Total Cell Count: 294
[3]
  Population Apoptotic (%): 42%
  Population Fragmented Nuclei (%): 7%
  Population Healthy Nuclei (%): 82%
  Population Hoechst High Intensity Objects (%): 10%
  Population Membrane Permeable-Phenotype (%): 0%
  Population Mitochondria Different-Phenotype (%): 47%
  Population Mitotic Cells (%): 57%
  Population Normal (%): 89%
  Population Pyknosed Nuclei (%): 10%
  Population Tubulin-Different-Phenotype (%): 40%
  Total Cell Count: 409
[4]
  Population Apoptotic (%): 45%
  Population Healthy Nuclei (%): 75%
  Population Hoechst High Intensity Objects (%): 7%
  Population Mitochondria Different-Phenotype (%): 70%
  Population Mitotic Cells (%): 54%
  Population Normal (%): 92%
  Population Pyknosed Nuclei (%): 17%
  Population Tubulin-Different-Phenotype (%): 39%
  Total Cell Count: 288
[5]
  Population Apoptotic (%): 36%
  Population Fragmented Nuclei (%): 8%
  Population Healthy Nuclei (%): 78%
  Population Hoechst High Intensity Objects (%): 2%
  Population Membrane Permeable-Phenotype (%): 1%
  Population Mitochondria Different-Phenotype (%): 30%
  Population Mitotic Cells (%): 63%
  Population Normal (%): 97%
  Population Pyknosed Nuclei (%): 12%
  Population Tubulin-Different-Phenotype (%): 21%
  Total Cell Count: 368
[6]
  Population Apoptotic (%): 40%
  Population Fragmented Nuclei (%): 7%
  Population Healthy Nuclei (%): 83%
  Population Hoechst High Intensity Objects (%): 6%
  Population Membrane Permeable-Phenotype (%): 0%
  Population Mitochondria Different-Phenotype (%): 36%
  Population Mitotic Cells (%): 60%
  Population Normal (%): 93%
  Population Pyknosed Nuclei (%): 9%
  Population Tubulin-Different-Phenotype (%): 13%
  Total Cell Count: 413
[7]
  Population Apoptotic (%): 33%
  Population Fragmented Nuclei (%): 15%
  Population Healthy Nuclei (%): 76%
  Population Hoechst High Intensity Objects (%): 5%
  Population Membrane Permeable-Phenotype (%): 0%
  Population Mitochondria Different-Phenotype (%): 29%
  Population Mitotic Cells (%): 66%
  Population Normal (%): 94%
  Population Pyknosed Nuclei (%): 8%
  Population Tubulin-Different-Phenotype (%): 31%
  Total Cell Count: 550
[8]
  Population Apoptotic (%): 51%
  Population Fragmented Nuclei (%): 7%
  Population Healthy Nuclei (%): 80%
  Population Mitochondria Different-Phenotype (%): 47%
  Population Mitotic Cells (%): 48%
  Population Pyknosed Nuclei (%): 12%
  Population Tubulin-Different-Phenotype (%): 22%
  Total Cell Count: 392
[9]
  Population Apoptotic (%): 27%
  Population Fragmented Nuclei (%): 17%
  Population Healthy Nuclei (%): 76%
  Population Hoechst High Intensity Objects (%): 1%
  Population Membrane Permeable-Phenotype (%): 1%
  Population Mitochondria Different-Phenotype (%): 17%
  Population Mitotic Cells (%): 72%
  Population Normal (%): 98%
  Population Pyknosed Nuclei (%): 6%
  Population Tubulin-Different-Phenotype (%): 10%
  Total Cell Count: 718
[10]
  Population Apoptotic (%): 34%
  Population Fragmented Nuclei (%): 14%
  Population Healthy Nuclei (%): 78%
  Population Hoechst High Intensity Objects (%): 2%
  Population Membrane Permeable-Phenotype (%): 0%
  Population Mitochondria Different-Phenotype (%): 22%
  Population Mitotic Cells (%): 65%
  Population Normal (%): 97%
  Population Tubulin-Different-Phenotype (%): 6%
  Total Cell Count: 595
[11]
  Population Apoptotic (%): 25%
  Population Fragmented Nuclei (%): 14%
  Population Healthy Nuclei (%): 78%
  Population Hoechst High Intensity Objects (%): 4%
  Population Membrane Permeable-Phenotype (%): 0%
  Population Mitochondria Different-Phenotype (%): 23%
  Population Mitotic Cells (%): 74%
  Population Normal (%): 95%
  Population Pyknosed Nuclei (%): 7%
  Population Tubulin-Different-Phenotype (%): 17%
  Total Cell Count: 753
[12]
  Population Apoptotic (%): 36%
  Population Healthy Nuclei (%): 77%
  Population Hoechst High Intensity Objects (%): 3%
  Population Mitochondria Different-Phenotype (%): 32%
  Population Mitotic Cells (%): 63%
  Population Normal (%): 96%
  Population Pyknosed Nuclei (%): 8%
  Population Tubulin-Different-Phenotype (%): 15%
  Total Cell Count: 576
